Source: PubChem (several laboratories)
The list is not random: actives were taken first. Their share in the collection is about 4.9%.
STAT3 act: IL-6 driven STAT3 reporter potentiators, primary screen, U3A cells, luciferase, luminescence, MLSCN library | IL-6 STAT3-luciferase reporter; 100% = signal with IL-6 EC80 alone | activation (% of control), % at 5.6 µM | actives 0.91% (n = 190,000);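 active means activation above the screen-wide mean of compound activation plus 3 SD, cut at about 130% in these data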;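 further: 0% = background luminescence of wells with medium and substrate only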
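Test system: STAT3-luciferase reporter U3A cells; Detection: reporter luminescence signal; Times: 1 h compound pre-exposure, 6 h IL-6 stimulation, 37 °C; Benchmarks: IL-6-only high control; Also added: IL-6 stimulus at 33 ng/mL final.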
STAT1 activator: STAT1 signaling activators, primary screen, cell-based, HTS, luciferase reporter; NIH 3T3 STAT1-luciferase reporter, IFN-gamma, luminescence; 100% = IFN-gamma alone, no compound; activation (% of control), % at 5.5 µM; actives 2.6% (n = 200,000); AID 932, 2007;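 active means activation above the screen-wide mean activation plus 3 SD, cut at about 130% in these data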;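 further: raw ratio to IFN-gamma control signal so 100% means no change and 0% no light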
STAT3 inh-1: IL-6 driven STAT3 reporter inhibitors, primary screen, U3A cells, luciferase, luminescence, MLSCN library | IL-6 STAT3-luciferase reporter; host cell line lacks STAT1 | inhibition, % at 5.5 µM | actives 0.89% (n = 190,000) | AID 862, 2007;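 active means inhibition above the mean inhibition across all screened compounds plus 3 SD, cut at about 44% in these data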;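 further: 0% = DMSO only wells and 100% = 100 µM nifuroxazide control wells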
NF-kB expr up: activators of NF-kB expression in neurons, primary screen, cell-based, HTS. fold change at 12.5 µM. actives 1.6% (n = 190,000). human neuronal cells, NF-kB reporter expression; active compounds read high; in the data active means fold change above about 3.3
STAT1 blocker: STAT1 signaling inhibitors, primary screen, cell-based, HTS, luciferase reporter | NIH 3T3 STAT1-luciferase reporter, IFN-gamma, luminescence | inhibition, % at 5.5 µM | actives 0.35% (n = 200,000);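 active means inhibition above a set limit, the mean inhibition across all tested compounds plus 3 SD, cut at about 34% in these data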;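 further: 0% = IFN-gamma with DMSO and 100% = IFN-gamma with 300 µM nifuroxazide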
APP 5'UTR act: activators of APP 5'UTR luciferase reporter, primary screen, SH-SY5Y cells; SH-SY5Y APP 5'UTR luciferase reporter, luminescence; zero percent = DMSO vehicle wells; actives 1% (n = 190,000); activation, % at 2 µM; AID 1276, 2008;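 active means activation above a set limit, based on mean plus 3 SD of controls, cut at about 140% in these data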
STAT3 inh-2: STAT3 reporter inhibitors, retest of hits, confirmation, U3A cells, luciferase, luminescence. shares compounds with STAT3 inh-1. IL-6 STAT3 luciferase reporter; cell line lacks STAT1. inhibition, % at 5.7 µM. actives 45% (n = 1,200);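 active means inhibition above the hit cutoff computed for the primary STAT3 screen, cut at about 44% in these data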;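 further: 0% = IL-6 plus DMSO and 100% = IL-6 plus nifuroxazide control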
NFkB inh STAT3ct: NF-kB reporter inhibitors in human cells, confirmation, counter-screen for STAT3 inhibitor project, cell-based, HEK293T, luciferase, TNF-alpha stimulus | shares compounds with STAT3 inh-1 | TNF-alpha induced | inhibition, % at 5.7 µM | actives 36% (n = 1,200) | AID 1308, 2008;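 active means inhibition above the mean of solvent-only control wells plus 3 SD, cutoff set per campaign, cut at about 13% in these data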;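 further: 0% = TNF-alpha with DMSO and 100% = TNF-alpha with MG high control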
STAT1 inh STAT3c: STAT1 reporter inhibitors, IFN-gamma induced, confirmation, counter-screen for STAT3 inhibitor project, cell-based, NIH 3T3, luciferase luminescence; shares compounds with STAT3 inh-1; inhibition, % at 5.7 µM; actives 27% (n = 1,200); NIH 3T3 STAT1-luciferase reporter;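 active means inhibition above the mean plus 3 SD of solvent-only control wells, limit set per screening run, cut at about 16% in these data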;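 further: 0% = DMSO with IFN-gamma and 100% = nifuroxazide control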
Active calls of the source: *; x = no result shown.

SMILES	STAT3 act	STAT1 activator	STAT3 inh-1	NF-kB expr up	STAT1 blocker	APP 5'UTR act	STAT3 inh-2	NFkB inh STAT3ct	STAT1 inh STAT3c
Cc1ccc(C)c(N2CCN(C(=O)Nc3ccc4c(c3)N(C)C(=O)CS4)CC2)c1	65	67	45*	0.6	34	1	37	15*	20*
CC(C)c1ccc(/C=C/C(=O)NC2=NCCS2)cc1	43	95	68*	3.1	6	222*	31	-23	-92
CC(=O)Nc1ccc(C(=O)NCC(=O)OCc2c(F)cccc2Cl)cc1	99	103	8	1.3	-5	5	x	x	x
CCOC(=O)c1c(C)[nH]c(C2=NNC(=Nc3ccc(OCC)cc3)SC2)c1C	51	75	60*	1.3	29	-4	10	-9	-8
O=C(Nc1c(C(=O)Nc2cccc(F)c2)oc2ccccc12)c1ccc2c(c1)OCO2	88	100	18	1.2	0	19	x	x	x
Cc1cc(OCC(=O)Nc2ccncc2)cc(C)c1Br	45	99	68*	0.93	1	-5	66*	-7	-14
NC(=O)c1ccsc1NC(=O)CSc1ccccc1F	104	111	1	1.8	-12	51	x	x	x
Cc1ccc(C(=O)/C=C/Nc2ccccc2C(N)=O)cc1	36	110	76*	6.7*	-11	174*	38	8	-63
CC(Sc1ccsc1[N+](=O)[O-])C(=O)NCc1ccco1 (configuration not stated)	108	90	-4	1.4	12	-31	x	x	x
CCCCCCn1c(SCCCC)nc2c1c(=O)[nH]c(=O)n2C	110	99	-7	0.97	1	7	x	x	x
N#Cc1ccccc1COc1ccc(/C=C/C(=O)O)cc1	64	83	48*	0.56	18	-60	37	16*	11
CNc1ncc(C(=O)c2ccccc2)s1	118	114	-21	1.8	-16	26	x	x	x
CSc1ccccc1C(=O)NCCSc1ccccc1	100	100	0	1.2	0	25	x	x	x
Cc1ccc(SCc2cn3c(C)csc3n2)cc1	55	126	54*	5.7*	-28	199*	22	-21	-70
COc1ccc(NC(=O)COC(=O)c2ccc(S(=O)(=O)N(C)c3ccccc3OC)cc2)c(OC)c1	98	98	7	1.1	0	5	x	x	x
CCCOC(=O)c1ccc(OCC(O)Cn2c(C)nc3ccccc32)cc1 (configuration not stated)	50	77	61*	1.4	23	0	63*	20*	23*
CCN(CC)c1ccc(/C=C/c2nc3ccccc3s2)cc1	50	79	66*	1.4	23	76	23	-8	-91
CCc1cccc(Nc2cc(C)nc3ncnn23)c1	103	104	-4	0.84	-5	15	x	x	x
Cc1cc(C)n2cc(CSCc3ccco3)nc2n1	102	92	0	1.2	9	19	x	x	x
CCN(CC)c1ccc(NC(=O)CN2C(=O)CSc3ncccc32)c(C)c1	47	79	70*	0.82	23	8	56*	12	13
